Reference: ChEMBL document CHEMBL4619772 (J Med Chem, 2020)

Columns and labels:
[1] = Metabolic stability in Sprague-Dawley rat pooled plasma assessed as parent compound remaining at 20 uM after 60 mins by HPLC analysis; assay type: ADME, cell-free; conditions: read-out: Stability
Outline: (§1)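 Stability is reported as % of compound remaining after 60 min incubation in plasma or liver microsomes, relative to t0.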

[2] = Metabolic stability in human liver microsomes assessed as parent compound remaining after 60 mins in presence of NADPH by HPLC analysis; assay type: ADME, Microsome; conditions: read-out: Stability; outline: as §1
[3] = Selectivity index, ratio of CC50 for human A549 cells to EC50 for HIV/EBOV-GP infected in human A549 cells; assay type: toxicity, cell-based; conditions: read-out: Ratio CC50/EC50
Outline: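 Ratio CC50/EC50. CC50 is A549 cytotoxicity by CellTiter 96 aqueous nonradioactive cell proliferation assay.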

[4] = Metabolic stability in human pooled plasma assessed as parent compound remaining at 20 uM after 60 mins by HPLC analysis; assay type: ADME, cell-free; conditions: read-out: Stability; outline: as §1
[5] = Inhibition of pseudotyped HIV/MARV GP infected in human A549 cells assessed as reduction in virus entry measured after 48 hrs by luciferase reporter gene assay; assay type: cell-based, Marburgvirus; conditions: Orthomarburgvirus, A549, 48 h
[6] = Selectivity index, ratio of CC50 for human HeLa cells to EC50 for Ebola virus 1976 Mayinga in human HeLa cells; assay type: toxicity, cell-based; conditions: read-out: Ratio CC50/EC50
Marburgvirus [7] = assay: Antiviral activity against Marburg virus Lake Victoria, 2005 Angola infected in human HeLa cells pretreated for 1 hr followed by virus infection measured after 24 hrs by Hoechst staining-based immunofluorescence assay; assay type: functional, organism-based, Lake Victoria marburgvirus; conditions: Orthomarburgvirus, Angola2005, HeLa
A549 [8] = assay: Inhibition of pseudotyped HIV/EBOV GP infected in human A549 cells assessed as reduction in virus entry at 12.5 uM measured after 48 hrs by luciferase reporter gene assay relative to control; assay type: cell-based; conditions: Ebolavirus
Outline: (§2)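 Low-passage A549 cells are infected with HIV-based pseudovirions carrying EBOV or MARV GP and a luciferase reporter, with or without compound at 12.5 μM. […] Toremifene is the positive control.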

Cytochrome P450 2C9 [9] = target: T1, Cytochrome P450 2C9 (Homo sapiens, UniProt P11712); assay: Inhibition of recombinant human CYP2C9 expressed in baculovirus infected insect cell microsomes using vivid BOMF as substrate preincubated for 10 mins followed by substrate addition and measured after 25 mins in presence of […] by fluorescence assay; assay type: ADME
T1 sequence (P11712 whole entry): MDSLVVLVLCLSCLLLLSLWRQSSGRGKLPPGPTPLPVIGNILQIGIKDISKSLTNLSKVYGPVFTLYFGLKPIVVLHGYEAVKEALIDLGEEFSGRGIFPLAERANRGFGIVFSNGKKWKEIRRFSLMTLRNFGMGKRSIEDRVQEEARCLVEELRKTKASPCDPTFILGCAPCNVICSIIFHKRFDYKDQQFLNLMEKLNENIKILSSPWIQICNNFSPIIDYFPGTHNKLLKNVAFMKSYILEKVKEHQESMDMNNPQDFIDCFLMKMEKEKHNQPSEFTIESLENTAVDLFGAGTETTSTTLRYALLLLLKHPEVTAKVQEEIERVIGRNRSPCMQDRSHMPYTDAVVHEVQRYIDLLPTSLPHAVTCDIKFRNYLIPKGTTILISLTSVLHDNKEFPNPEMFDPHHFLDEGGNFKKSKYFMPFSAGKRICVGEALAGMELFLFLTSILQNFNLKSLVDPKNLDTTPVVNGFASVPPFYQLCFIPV
Outline: (§3)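 CYP2C9 inhibition IC50 is determined with 30 μM sulfaphenazole as positive inhibitor control, from three replicates; errors are estimated <10%.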

Cytochrome P450 3A4 [10] = target: T2, Cytochrome P450 3A4 (Homo sapiens, UniProt P08684); assay: Inhibition of recombinant human CYP3A4 expressed in baculovirus infected insect cell microsomes using vivid DBOMF as substrate preincubated for 10 mins followed by substrate addition and measured after 25 mins in presence of […] by fluorescence assay; assay type: ADME
T2 sequence (P08684 whole entry): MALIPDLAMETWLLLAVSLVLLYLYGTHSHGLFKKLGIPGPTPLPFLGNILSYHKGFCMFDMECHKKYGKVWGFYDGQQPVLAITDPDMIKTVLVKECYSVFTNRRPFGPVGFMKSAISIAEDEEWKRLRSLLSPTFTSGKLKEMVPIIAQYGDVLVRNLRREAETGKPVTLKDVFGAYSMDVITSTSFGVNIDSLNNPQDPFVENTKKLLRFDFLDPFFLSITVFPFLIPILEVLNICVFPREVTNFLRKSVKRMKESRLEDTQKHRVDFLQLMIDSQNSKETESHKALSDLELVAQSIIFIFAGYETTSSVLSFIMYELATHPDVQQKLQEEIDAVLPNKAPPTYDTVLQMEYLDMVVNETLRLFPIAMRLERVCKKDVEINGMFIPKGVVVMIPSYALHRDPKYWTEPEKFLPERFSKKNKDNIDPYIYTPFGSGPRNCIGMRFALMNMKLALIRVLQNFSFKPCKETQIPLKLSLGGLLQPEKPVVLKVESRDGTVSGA
Outline: (§4)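 CYP3A4 inhibition IC50 is determined with 10 μM quinidine as positive inhibitor control, from three replicates; errors are estimated <10%.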

[11] = Metabolic stability in Fischer F344 rat liver microsomes assessed as parent compound remaining after 60 mins in presence of NADPH by HPLC analysis; assay type: ADME, Microsome; conditions: read-out: Stability; outline: as §1
[12] = Inhibition of pseudotyped HIV/EBOV GP infected in human A549 cells assessed as reduction in virus entry measured after 48 hrs by luciferase reporter gene assay; assay type: cell-based, Ebolavirus; conditions: Orthoebolavirus, A549, 48 h
A549 [13] = assay: Inhibition of pseudotyped HIV/MARV GP infected in human A549 cells assessed as reduction in virus entry at 12.5 uM measured after 48 hrs by luciferase reporter gene assay relative to control; assay type: cell-based; conditions: Marburgvirus; outline: as §2
Zaire ebolavirus [14] = assay: Antiviral activity against Ebola virus 1976 Mayinga infected in human HeLa cells pretreated for 1 hr followed by virus infection measured after 24 hrs by Hoechst staining-based immunofluorescence assay; assay type: functional, organism-based
Cytochrome P450 2C9 [15] = target: T1, Cytochrome P450 2C9; assay: Inhibition of recombinant human CYP2C9 expressed in baculovirus infected insect cell microsomes using fluorescent substrate in presence of NADPH by fluorescence assay; assay type: ADME; outline: as §3
Cytochrome P450 3A4 [16] = target: T2, Cytochrome P450 3A4; assay: Inhibition of recombinant human CYP3A4 expressed in baculovirus infected insect cell microsomes using fluorescent substrate in presence of NADPH by fluorescence assay; assay type: ADME; outline: as §4
Zaire ebolavirus [17] = assay: Antiviral activity against Ebola virus 1976 Mayinga infected in African green monkey Vero cells pretreated for 1 hr followed by virus infection measured after 24 hrs by Hoechst staining-based immunofluorescence assay; assay type: functional, organism-based
[18] = Selectivity index, ratio of CC50 for African green monkey Vero cells to EC50 for Ebola virus 1976 Mayinga infected in African green monkey Vero cells; assay type: toxicity; conditions: read-out: Ratio CC50/EC50
Zaire ebolavirus [19] = assay: Antiviral activity against Ebola virus 1976 Mayinga infected in African green monkey Vero cells; assay type: functional, organism-based
Marburgvirus [20] = assay: Antiviral activity against Marburg virus Lake Victoria, 2005 Angola infected in African green monkey Vero cells; assay type: functional, organism-based, Lake Victoria marburgvirus; conditions: Orthomarburgvirus, Angola2005, Vero

Structure (SMILES) | remaining at 1 h, 20 µM [1] | remaining at 1 h [2] | selectivity ratio [3] | remaining at 1 h, 20 µM [4] | EC50 [5] | selectivity ratio [6] | EC50 (Marburgvirus [7]) | inhibition (A549 [8]) | IC50 (Cytochrome P450 2C9 [9]) | IC50 (Cytochrome P450 3A4 [10]) | remaining at 1 h [11] | EC50 [12] | inhibition (A549 [13]) | EC50 (Zaire ebolavirus [14]) | IC50 (Cytochrome P450 2C9 [15]) | IC50 (Cytochrome P450 3A4 [16]) | EC50 (Zaire ebolavirus [17]) | selectivity ratio [18] | EC50 (Zaire ebolavirus [19]) | EC50 (Marburgvirus [20])
CC(C)(C)c1ccc(NC(=O)c2ccc(CN3CCCCC3)cc2)c(C(C)(C)C)c1 | 82% | 17% | 76 | 85% | 2.34 µM | 227 | 2 µM | 99.5% | 18.6 µM | > 100 µM | 99% | 0.48 µM | 85% | 0.59 µM |  |  |  |  |  | 
O=C(Nc1ccc(SC(F)(F)F)c(Cl)c1)c1ccc(CN2CCCCC2)cc1 | 88% | 90% | 5 | 100% | 1.61 µM | 14 | 2.4 µM | 99.9% | 4.49 µM | 15.1 µM | 94% | 1.27 µM | 99.8% | 1.12 µM |  |  |  |  |  | 
O=C(Nc1ccc(C23CC4CC(CC(C4)C2)C3)cc1)c1ccc(CN2CCOCC2)cc1 | 86% | 34% | 5440 | 86% | 2.79 µM | 134 | 0.52 µM | 99% |  |  | 57% | 0.018 µM | 72.5% | 0.83 µM | 3.14 µM | > 100 µM |  |  |  | 
COC(=O)c1ccc(NC(=O)c2ccc(CN3CCCCC3)cc2)cc1 | 78% | 54% | 15 | 63% | 0.53 µM |  |  | 74% |  |  | 0% | 9.86 µM | 90.7% | > 25 µM |  |  | 2.83 µM | 35 | < 10 µM | < 10 µM
CC1CCN(c2ccc(NC(=O)c3ccc(CN4CCOCC4)cc3)cc2C(F)(F)F)CC1 | 89% | 64% | 2090 | 100% | 0.18 µM | 58 | 0.82 µM | 99.3% |  |  | 75% | 0.012 µM | 92.3% | 0.31 µM | 4.98 µM | > 100 µM |  |  |  | 
CC(c1ccc(C(=O)N2CCc3cc(C(C)(C)C)ccc32)cc1)N1CCCCC1 (configuration not stated) | 62% | 46% | 9 | 94% | 3.09 µM | 19 | 3.38 µM | 99.8% | 7.94 µM | 24 µM | 27% | 2.05 µM | 98.1% |  |  |  |  |  |  | 
O=C(Nc1ccc(C23CC4CC(CC(C4)C2)C3)cc1)c1ccc(CN2CCCCC2)cc1 | 96% | 75% | 231 | 100% | 0.38 µM | 202 | 1.23 µM | 99.4% | > 100 µM | > 100 µM | 71% | 0.035 µM | 99% | 0.11 µM |  |  |  |  |  | 
